Structures are written as SMILES. Entries after “also recorded” stand apart in the source; their conditions may differ. Like-named read-outs stand apart in the source and are kept apart here. Bounds are passed on as bounds.

Test [1] has as its system PC43-10 CHO cells (express human RFC). The conditions noted are these: mean (SEM), previously published, cited from earlier work.
For test [2], the system named is FRα- and PCFT-expressing tumor cells. The settings on record: up; cited from earlier work.
Test [3] relates to RT16 CHO cells (express human FRα). The settings on record: read-out: IC50 FRα RT16; without folic acid; mean (SEM); cited from earlier work.
The subject of test [4] is KB human nasopharyngeal carcinoma cells (express RFC, FRα, PCFT). The experiment in a line: Growth inhibition assay, KB human tumor cells. In kind it is cell-based. The settings on record: for IC50: Homo sapiens, read-out: IC50 RFC/FRα/PCFT KB.
A further test addresses FRβ (Homo sapiens, UniProt P14207). The experiment in a line: Competitive [3H]folic acid binding assay, FRβ in D4 cells. The conditions noted are these: 50 nM [3H]folic acid, folic acid = 1. In a few lines:
(§1)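 Cells plated 48 h ahead (~5 × 10^6) were acid-stripped of bound folate (pH 3.5 acetate/NaCl) and washed in ice-cold HEPES saline, pH 7.4. They were then incubated 15 min at 0 °C with 50 nM [3H]folic acid (0.5 Ci/mmol) across a range of unlabeled ligand concentrations. After NaOH lysis, bound label was read as pmol/mg protein.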

In test [5] the test system is R2/PCFT4 CHO cells (express human PCFT). The experiment in a line: Growth inhibition assay, PCFT-expressing R2/PCFT4 CHO cells. In kind it is cell-based, Chinese hamster. The conditions noted are these: R2/PCFT4, pH 7.2, read-out: IC50 PCFT R2/PCFT4.
Test [6] deals with D4 CHO cells (express human FRβ). In words: Growth inhibition assay, FRβ-expressing D4 CHO cells. The format is cell-based, Chinese hamster. The settings on record: for IC50: CHO, read-out: IC50 FRβ D4; for IC50 FRβ D4: without folic acid, mean (SEM). The essentials:
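D4 cells were seeded at ~2500–5000 per well in folate-free RPMI with 10% dialyzed FBS, 2 nM leucovorin and 2 mM L-glutamine. They were exposed to a range of drug concentrations for up to 96 h, with or without 200 nM folic acid in parallel. Viability was read by CellTiter-Blue fluorescence.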

The test system of test [7] is PC43-10 CHO cells (express human RFC). The experiment in a line: Growth inhibition assay, RFC-expressing PC43-10 CHO cells. In kind it is cell-based, Chinese hamster. The settings on record: PC43-10, 96 h, read-out: IC50 RFC PC43-10.
The target in another test is FRα (Homo sapiens, UniProt P15328). The experiment in a line: Competitive [3H]folic acid binding assay, FRα in RT16 cells. The conditions noted are these: 50 nM [3H]folic acid, folic acid = 1. The essentials: as §1
Another test has as its system KB cells. The experiment in a line: Nucleoside/AICA protection of growth inhibition in KB cells. The format is cell-based, human. The essentials: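 KB human nasopharyngeal carcinoma cells were grown in complete folate-free RPMI 1640 with 2 nM LCV, with a range of test compound concentrations. Runs had no additions or included 200 nM folic acid, adenosine (60 μM), thymidine (10 μM) or AICA (320 μM). Cell density was read by CellTiter Blue fluorescence and normalized to no-drug cells; experiments were performed in triplicate.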

The next test has as its target T1, GARFTase (Homo sapiens, UniProt P22102).
T1 sequence (P22102 1-1010): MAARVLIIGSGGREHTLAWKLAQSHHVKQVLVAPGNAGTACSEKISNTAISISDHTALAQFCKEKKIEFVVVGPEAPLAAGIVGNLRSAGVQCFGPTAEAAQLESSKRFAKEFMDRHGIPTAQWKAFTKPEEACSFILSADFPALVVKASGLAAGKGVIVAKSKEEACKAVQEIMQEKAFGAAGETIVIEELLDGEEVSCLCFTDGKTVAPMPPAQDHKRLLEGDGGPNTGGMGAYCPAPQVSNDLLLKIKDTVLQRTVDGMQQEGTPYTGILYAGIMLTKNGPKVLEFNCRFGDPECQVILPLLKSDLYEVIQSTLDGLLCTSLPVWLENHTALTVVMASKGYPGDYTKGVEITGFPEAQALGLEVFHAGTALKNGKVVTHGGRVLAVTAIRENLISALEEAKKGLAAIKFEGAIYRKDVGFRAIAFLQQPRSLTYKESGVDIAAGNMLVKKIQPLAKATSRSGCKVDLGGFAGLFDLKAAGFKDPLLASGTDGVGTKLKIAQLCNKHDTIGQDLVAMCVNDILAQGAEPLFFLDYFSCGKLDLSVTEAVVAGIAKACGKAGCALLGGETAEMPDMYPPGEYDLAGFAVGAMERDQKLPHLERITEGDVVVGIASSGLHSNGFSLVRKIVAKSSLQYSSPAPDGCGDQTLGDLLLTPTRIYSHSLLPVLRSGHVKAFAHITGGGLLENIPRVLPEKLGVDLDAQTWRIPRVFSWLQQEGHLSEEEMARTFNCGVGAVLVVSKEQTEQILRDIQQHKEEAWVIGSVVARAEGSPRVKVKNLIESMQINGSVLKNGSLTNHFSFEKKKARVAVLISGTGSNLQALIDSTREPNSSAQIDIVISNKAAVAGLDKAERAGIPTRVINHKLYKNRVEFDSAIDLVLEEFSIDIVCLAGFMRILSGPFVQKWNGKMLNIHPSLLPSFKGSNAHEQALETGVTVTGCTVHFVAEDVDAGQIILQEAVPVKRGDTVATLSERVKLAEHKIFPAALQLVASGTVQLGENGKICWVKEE
The experiment in a line: In situ GARFTase activity assay in KB cells. The settings on record: ratio of in situ GARFTase IC50s vs compound 7. The format is cell-based.

Chain of FRβ (P14207 17-255): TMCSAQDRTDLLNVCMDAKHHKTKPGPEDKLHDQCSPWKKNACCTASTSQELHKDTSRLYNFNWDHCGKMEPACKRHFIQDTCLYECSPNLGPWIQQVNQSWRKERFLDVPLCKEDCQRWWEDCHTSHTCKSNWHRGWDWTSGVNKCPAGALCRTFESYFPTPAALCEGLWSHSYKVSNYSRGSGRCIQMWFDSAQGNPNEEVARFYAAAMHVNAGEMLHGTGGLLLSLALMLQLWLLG
Chain of FRα (P15328 25-257): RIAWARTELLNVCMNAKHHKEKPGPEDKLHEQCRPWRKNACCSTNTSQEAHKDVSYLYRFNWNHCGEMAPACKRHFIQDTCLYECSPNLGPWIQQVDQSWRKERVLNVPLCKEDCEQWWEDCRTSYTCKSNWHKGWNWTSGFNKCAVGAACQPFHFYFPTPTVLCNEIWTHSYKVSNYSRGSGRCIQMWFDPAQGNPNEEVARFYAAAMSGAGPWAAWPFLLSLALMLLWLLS

Take `Nc1nc2[nH]c(CCCc3ccc(C(=O)N[C@@H](CCC(=O)O)C(=O)O)s3)cc2c(=O)[nH]1` [Compound 7, (S)-2-({5-[3-(2-Amino-4-oxo-4,7-dihydro-3H-pyrrolo[2,3-d]pyrimidin-6-yl)-propyl]-thiophene-2-carbonyl}-amino)-pentanedioic Acid]: in test [1], the “IC50 RFC PC43-10” value is given as “modest inhibition”. Besides, the values for the IC50 in [1] (read-out: IC50 RFC PC43-10) and in test [3] were 101 nM and 0.31 nM, respectively. Besides, the “increase of cell growth inhibition compared to 8” value in [2] was about 10 fold.
Turning to `Nc1nc2[nH]c(CCCc3ccc(C(=O)O)s3)cc2c(=O)[nH]1` [Compound 9, 5-[3-(2-Amino-4-oxo-4,7-dihydro-3H-pyrrolo[2,3-d]pyrimidin-6-yl)-propyl]-thiophene-2-carboxylic Acid], the IC50 in test [4], in test [5], in test [6] and in test [7] was over 1000 nM in each case. Besides, at FRβ, the “relative binding affinity to FRβ (in words)” value is on record as “Substantially reduced; also recorded: undetectable binding”. The “IC50 FRβ D4” value in test [6] was “completely inactive”. Moreover, the “relative binding affinity to FRα (in words)” value on FRα is “Substantially reduced”.
Turning to `Nc1nc2[nH]c(CCCc3ccc(C(=O)N[C@@H](CC(=O)O)C(=O)O)s3)cc2c(=O)[nH]1` [Compound 10, (S)-2-({5-[3-(2-Amino-4-oxo-4,7-dihydro-3H-pyrrolo[2,3-d]pyrimidin-6-yl)-propyl]-thiophene-2-carbonyl}-amino)-butanedioic Acid], the IC50 in test [4], in [5] and in [7] was over 1000 nM throughout. For the same molecule, the “IC50 FRβ D4” value in [6] is listed as “substantially reduced activity”. The “relative binding affinity to FRα (in words)” value on FRα is “bound avidly to FRα”.
On to `Nc1nc2[nH]c(CCCc3ccc(C(=O)N[C@@H](CCCC(=O)O)C(=O)O)s3)cc2c(=O)[nH]1` [Compound 11, (S)-2-({5-[3-(2-Amino-4-oxo-4,7-dihydro-3H-pyrrolo[2,3-d]pyrimidin-6-yl)propyl]thiophene-2-carbonyl}-amino)-hexanedioic Acid], for which, in test [4] (KB cells, IC50 9 nM vs 0.26 nM), the “fold reduction of KB potency relative to IC50 of 7” value is “approximately 35 fold”. The “relative binding affinity to FRβ (in words)” value on FRβ is given as “somewhat reduced”. In addition, the IC50 in test [5] and in test [7] was over 1000 nM in each case. The “effect of AICA on inhibition of KB cell proliferation” value with KB cells (AICA 320 μM) is listed as “abolished the inhibitory effects”. The “effect of adenosine on inhibition of KB cell proliferation” value with KB cells (adenosine 60 μM) is reported as “abolished the inhibitory effects”. Also, the “effect of thymidine on inhibition of KB cell proliferation” value with KB cells (thymidine 10 μM) is reported as “had no effect”. Moreover, the “fold less potent than 7 as GARFTase inhibitor in KB cells” value at GARFTase was about 6 fold.
For `Nc1nc2[nH]c(CCCc3ccc(C(=O)NCCCC(=O)O)s3)cc2c(=O)[nH]1` [Compound 12, 4-({5-[3-(2-Amino-4-oxo-4,7-dihydro-3H-pyrrolo[2,3-d]pyrimidin-6-yl)propyl]thiophene-2-carbonyl}-amino)-butanoic Acid], the IC50 in test [4], in [5], in test [6] and in [7] was over 1000 nM each time. For the same molecule, the “relative binding affinity to FRβ (in words)” value on FRβ is recorded as “somewhat reduced; also recorded: distinctly reduced binding affinities”. For the same molecule, in test [6], the “IC50 FRβ D4” value is given as “complete inactivity”. On FRα, the “relative binding affinity to FRα (in words)” value is given as “bound avidly to FRα”.
For the molecule `CCC[C@H](NC(=O)c1ccc(CCCc2cc3c(=O)[nH]c(N)nc3[nH]2)s1)C(=O)O` [Compound 13, (S)-2-({5-[3-(2-Amino-4-oxo-4,7-dihydro-3H-pyrrolo[2,3-d]pyrimidin-6-yl)propyl]thiophene-2-carbonyl}-amino)-pentanoic Acid], the IC50 in test [4], in test [5], in [6] and in test [7] was over 1000 nM in each case. Also, on FRβ, the “relative binding affinity to FRβ (in words)” value is given as “somewhat reduced; also recorded: distinctly reduced binding affinities”. In addition, in [6], the “IC50 FRβ D4” value is “complete inactivity”. Besides, the “relative binding affinity to FRα (in words)” value at FRα is reported as “bound avidly to FRα”.
